Measured values reported in ChEMBL document CHEMBL1133557, “Synthesis, SARs, and pharmacological characterization of 2-amino-3 or 6-fluorobicyclo[3.1.0]hexane-2,6-dicarboxylic acid derivatives as potent, selective, and orally active group II metabotropic glutamate receptor agonists” (J Med Chem, 2000).

Columns and labels:
[1] = molecular target: T1, Metabotropic glutamate receptor 2 (Rattus norvegicus, UniProt P31421); experiment: Agonist activity against Metabotropic glutamate receptor 2 expressed in CHO cells was evaluated by measuring forskolin-induced cyclic AMP formation; format: functional, cell-based
T1 sequence (P31421 whole entry): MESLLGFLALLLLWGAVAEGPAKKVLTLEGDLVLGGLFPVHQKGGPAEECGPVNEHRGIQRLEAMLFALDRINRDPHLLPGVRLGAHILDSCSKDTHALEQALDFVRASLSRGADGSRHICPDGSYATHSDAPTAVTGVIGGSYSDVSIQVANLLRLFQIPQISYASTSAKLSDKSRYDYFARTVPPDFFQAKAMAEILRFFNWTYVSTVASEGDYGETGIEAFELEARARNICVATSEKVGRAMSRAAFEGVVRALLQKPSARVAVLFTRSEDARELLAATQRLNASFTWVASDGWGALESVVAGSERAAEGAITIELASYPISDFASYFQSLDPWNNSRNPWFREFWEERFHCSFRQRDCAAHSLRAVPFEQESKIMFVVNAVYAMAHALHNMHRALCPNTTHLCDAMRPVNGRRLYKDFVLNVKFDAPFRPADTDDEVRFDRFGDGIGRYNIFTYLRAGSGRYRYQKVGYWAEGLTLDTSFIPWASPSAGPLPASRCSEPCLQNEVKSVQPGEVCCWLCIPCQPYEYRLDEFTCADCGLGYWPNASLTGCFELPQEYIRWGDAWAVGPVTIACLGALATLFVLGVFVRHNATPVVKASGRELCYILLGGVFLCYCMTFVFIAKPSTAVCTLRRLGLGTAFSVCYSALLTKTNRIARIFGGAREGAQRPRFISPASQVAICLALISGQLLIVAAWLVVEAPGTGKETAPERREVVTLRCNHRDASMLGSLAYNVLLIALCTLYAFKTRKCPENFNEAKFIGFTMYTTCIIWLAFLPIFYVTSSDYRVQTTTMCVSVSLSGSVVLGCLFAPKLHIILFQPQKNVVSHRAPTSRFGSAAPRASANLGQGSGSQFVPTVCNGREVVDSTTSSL

[2] = molecular target: T2, Metabotropic glutamate receptor 3 (Rattus norvegicus, UniProt P31422); experiment: Tested for binding affinity against Metabotropic glutamate receptor 3 in CHO cells using [3H]-7 as radioligand; format: cell-based
T2 sequence (P31422 whole entry): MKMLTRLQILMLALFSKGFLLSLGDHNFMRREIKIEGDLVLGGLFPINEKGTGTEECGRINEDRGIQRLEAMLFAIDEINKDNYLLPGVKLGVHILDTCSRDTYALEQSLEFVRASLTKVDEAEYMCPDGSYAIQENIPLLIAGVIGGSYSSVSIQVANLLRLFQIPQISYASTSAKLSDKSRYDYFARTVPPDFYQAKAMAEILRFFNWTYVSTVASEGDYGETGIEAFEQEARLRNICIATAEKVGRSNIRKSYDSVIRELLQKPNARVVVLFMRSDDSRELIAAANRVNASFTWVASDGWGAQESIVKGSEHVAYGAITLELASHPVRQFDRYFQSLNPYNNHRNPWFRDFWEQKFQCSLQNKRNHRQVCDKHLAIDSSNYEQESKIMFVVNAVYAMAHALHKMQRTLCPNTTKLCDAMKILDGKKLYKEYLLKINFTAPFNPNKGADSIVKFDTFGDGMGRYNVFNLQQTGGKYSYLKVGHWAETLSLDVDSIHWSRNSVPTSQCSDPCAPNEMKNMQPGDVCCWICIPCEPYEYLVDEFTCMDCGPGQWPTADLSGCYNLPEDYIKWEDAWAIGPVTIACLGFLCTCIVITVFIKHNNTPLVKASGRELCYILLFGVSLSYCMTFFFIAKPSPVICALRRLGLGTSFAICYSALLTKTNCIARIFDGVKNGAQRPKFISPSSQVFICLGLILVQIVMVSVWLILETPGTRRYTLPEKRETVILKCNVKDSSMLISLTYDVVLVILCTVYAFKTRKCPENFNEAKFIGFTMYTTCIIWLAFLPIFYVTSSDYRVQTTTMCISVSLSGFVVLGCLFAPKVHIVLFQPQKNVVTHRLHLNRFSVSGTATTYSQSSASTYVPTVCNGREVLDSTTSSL

[3] = tested on: Rattus norvegicus; experiment: (§1) Effective dose to evaluate PCP induced hyper activity in rats after oral administration; format: functional
[4] = tested on: Rattus norvegicus; experiment: (§2) Tested for % inhibition of PCP induced hyperactivity in rats at 30 mg/kg; format: functional
[5] = tested on: Rattus norvegicus; experiment: (§3) Tested for mGluR agonist activity by measuring the PCP induced hyperactivity in rats at 10 mg/kg; format: functional
[6] = tested on: Rattus norvegicus; experiment: Tested for mGluR agonist activity by measuring the PCP induced hyperactivity in rats at […]; format: functional
[7] = tested on: Rattus norvegicus; experiment: Effective dose to evaluate PCP induced head-weaving behavior in rats after oral administration; format: functional
[8] = tested on: Rattus norvegicus; experiment: Tested for % inhibition of PCP induced hyperactivity in rats at 100 mg/kg
[9] = tested on: Rattus norvegicus; experiment: (§4) Tested for % inhibition of PCP induced hyperactivity in rats at 10 mg/kg; format: functional
[10] = tested on: Rattus norvegicus; experiment: Tested for mGluR agonist activity by measuring the head-weaving behavior in rats at 1000 ug/kg
[11] = tested on: Rattus norvegicus; experiment: (§5) Tested for mGluR agonist activity by measuring the PCP induced hyperactivity in rats at 30 mg/kg; format: functional
[12] = tested on: Rattus norvegicus; experiment: Tested for % inhibition of PCP induced head-weavings in rats at 10000 ug/kg
[13] = tested on: Rattus norvegicus; experiment: Tested for mGluR agonist activity by measuring the PCP induced hyperactivity in rats at 100 mg/kg; format: functional
[14] = molecular target: T2, Metabotropic glutamate receptor 3; experiment: Agonist potency against cloned Metabotropic glutamate receptor 3; format: functional
[15] = tested on: Rattus norvegicus; experiment: Tested for mGluR agonist activity by measuring the PCP induced hyperactivity in rats at 3 mg/kg; format: functional
Outline: (§6)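 Rats housed singly and acclimatized 60 min in activity-monitoring apparatus inside a sound-proof box. Oral dosing 180 min before PCP 5 mg/kg i.p.; locomotor counts recorded every 10 min for 120 min, n=6 per group. Total counts expressed as percent inhibition relative to vehicle (100%); ED50 derived; ANOVA plus Dunnett's test.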

[16] = tested on: Rattus norvegicus; experiment: Tested for mGluR agonist activity by measuring the PCP induced head weaving behavior in rats at 0.03 ug/kg; format: functional
Outline: (§7)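 Rats acclimatized individually at least 60 min. Compound given orally 60 min before PCP 7.5 mg/kg i.p. Head-weavings (slow side-to-side head movements) counted every 10 min for 30 min after PCP, n=6 per group. Percent inhibition versus vehicle total (100%); ED50 derived; ANOVA with Dunnett's test.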

[17] = tested on: Rattus norvegicus; experiment: Tested for % inhibition of PCP induced head-weavings in rats at 0.3 ug/kg; format: functional; outline: as §7
[18] = tested on: Rattus norvegicus; experiment: Tested for % inhibition of PCP induced hyperactivity in rats at 3 mg/kg; format: functional; outline: as §6
[19] = tested on: Rattus norvegicus; experiment: Tested for mGluR agonist activity by measuring the PCP induced hyperactivity in rats at 1 mg/kg; format: functional; outline: as §6
[20] = tested on: Rattus norvegicus; experiment: Tested for % inhibition of PCP induced head-weavings in rats at 0.1 ug/kg; format: functional; outline: as §7
[21] = tested on: Rattus norvegicus; experiment: Tested for mGluR agonist activity by measuring the PCP induced hyperactivity in rats at 0.3 mg/kg; format: functional; outline: as §6
[22] = tested on: Rattus norvegicus; experiment: Tested for % inhibition of PCP induced hyperactivity in rats at 1 mg/kg; format: functional; outline: as §6
[23] = tested on: Rattus norvegicus; experiment: as §1; format: functional; outline: as §6; remark: listed apart in the source
[24] = molecular target: T2, Metabotropic glutamate receptor 3; experiment: Antagonist activity against Metabotropic glutamate receptor 3 expressed in CHO cells was evaluated in presence of 30 uM glutamic acid; format: functional, cell-based
Outline: (§8)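 mGluR2- or mGluR3-expressing CHO cells grown 2 days, then held 4-5 h in medium without glutamine. Cells were preincubated 20 min at 37 °C in PBS with 1 mM IBMX, then exposed for 15 min at 37 °C to 10 µM forskolin plus test agent with 30 µM glutamic acid present. Reaction stopped with ice-cold ethanol; cAMP measured by enzyme immunoassay.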

[25] = tested on: Rattus norvegicus; experiment: Tested for % inhibition of PCP induced hyperactivity in rats at 0.3 mg/kg; format: functional; outline: as §6
[26] = molecular target: T1, Metabotropic glutamate receptor 2; experiment: Antagonist activity against Metabotropic glutamate receptor 2 expressed in CHO cells was evaluated in presence of 30 uM glutamic acid; format: functional, cell-based; settings: read-out: EC50 (the source's name)
[27] = tested on: Rattus norvegicus; experiment: Tested for mGluR agonist activity by measuring the PCP induced hyperactivity in rats at 0.1 mg/kg; format: functional; outline: as §6
[28] = tested on: Rattus norvegicus; experiment: Tested for mGluR agonist activity by measuring the PCP induced head weaving behavior in rats at 0.3 ug/kg; format: functional; outline: as §7
[29] = tested on: Rattus norvegicus; experiment: Tested for % inhibition of PCP induced head-weavings in rats at 0.03 ug/kg; format: functional; outline: as §7
[30] = molecular target: T1, Metabotropic glutamate receptor 2; experiment: Tested for binding affinity against Metabotropic glutamate receptor 2 in CHO cells using [3H]-7 as radioligand; format: cell-based
[31] = tested on: Rattus norvegicus; experiment: Tested for % inhibition of PCP induced hyperactivity in rats at 0.1 mg/kg; format: functional; outline: as §6
[32] = tested on: Rattus norvegicus; experiment: Tested for mGluR agonist activity by measuring the PCP induced head weaving behavior in rats at 0.1 ug/kg; format: functional; outline: as §7
[33] = tested on: Rattus norvegicus; experiment: Tested for mGluR agonist activity by measuring the PCP induced head-weavings in rats at 300 ug/kg; format: functional; outline: as §7
[34] = tested on: Rattus norvegicus; experiment: as §3; format: functional; outline: as §6; remark: listed apart in the source
[35] = tested on: Rattus norvegicus; experiment: as §4; format: functional; outline: as §6; remark: listed apart in the source
[36] = tested on: Rattus norvegicus; experiment: Tested for % inhibition of PCP induced head-weavings in rats at 1000 ug/kg; format: functional; outline: as §7
[37] = tested on: Rattus norvegicus; experiment: Tested for % inhibition of PCP induced head-weavings in rats at 100 ug/kg; format: functional; outline: as §7
[38] = tested on: Rattus norvegicus; experiment: as §2; format: functional; outline: as §6; remark: listed apart in the source
[39] = tested on: Rattus norvegicus; experiment: Tested for mGluR agonist activity by measuring the PCP induced head-weavings in rats at 1000 ug/kg; format: functional; outline: as §7
[40] = tested on: Rattus norvegicus; experiment: Tested for mGluR agonist activity by measuring the PCP induced head-weavings in rats at 100 ug/kg; format: functional; outline: as §7
[41] = tested on: Rattus norvegicus; experiment: Tested for % inhibition of PCP induced head-weavings in rats at 300 ug/kg; format: functional; outline: as §7
[42] = tested on: Rattus norvegicus; experiment: as §5; format: functional; outline: as §6; remark: listed apart in the source
[43] = molecular target: T1, Metabotropic glutamate receptor 2; experiment: Antagonist activity against Metabotropic glutamate receptor 2 expressed in CHO cells was evaluated by measuring forskolin-induced cyclic AMP formation; format: functional, cell-based; outline: as §8

N[C@@]1(C(=O)O)CC(=O)[C@@H]2[C@H]1[C@@]2(F)C(=O)O (racemic)
EC50 [1]: 1.26 nM

N[C@@]1(C(=O)O)CC[C@H]2[C@H](C(=O)O)[C@H]21
Ki [2]: 53.5 nM | ED50 [3]: > 100 mg/kg | inhibition in vivo at 30 mg/kg [4]: 32% | Total counts [5]: 40600 | Total counts [6]: 6.5 | ED50 [7]: 3 mg/kg | inhibition in vivo at 100 mg/kg [8]: 44% | inhibition in vivo at 10 mg/kg [9]: 37% | Number of head-weavings [10]: 33 | Total counts [11]: 43800 | Inhibition % [12]: 83% | Total counts [13]: 36000 | EC50 [14]: 62.8 nM

N[C@@]1(C(=O)O)CC(=O)[C@@H]2[C@H]1[C@@]2(F)C(=O)O (stereo in doubt; (+)-14)
Total counts [15]: 7760 | Total counts [16]: 27.1 | Ki [2]: 3.62 nM | inhibition in vivo at 0.0003 mg/kg [17]: 86% | inhibition in vivo at 3 mg/kg [18]: 87% | Total counts [19]: 26100 | EC50 [1]: 0.57 nM | inhibition in vivo at 0.0001 mg/kg [20]: 52% | Total counts [21]: 27700 | inhibition in vivo at 1 mg/kg [22]: 56% | ED50 [23]: 0.3 mg/kg | EC50 [24]: > 100000 nM | inhibition in vivo at 0.3 mg/kg [25]: 54% | IC50 [26]: > 100000 nM | Total counts [27]: 38500 | Total counts [28]: 4.88 | inhibition in vivo at 3e-05 mg/kg [29]: 21% | Ki [30]: 3.3 nM | inhibition in vivo at 0.1 mg/kg [31]: 36% | EC50 [14]: 2.07 nM | Total counts [32]: 16.2

N[C@@]1(C(=O)O)CC[C@@H]2[C@H]1[C@@]2(F)C(=O)O (racemic)
EC50 [1]: 34.2 nM

N[C@@]1(C(=O)O)CC[C@@H]2[C@H]1[C@@]2(F)C(=O)O (stereo in doubt; (-)-11)
Ki [2]: 41.7 nM | EC50 [1]: 16.6 nM | EC50 [24]: > 100000 nM | IC50 [26]: > 100000 nM | Ki [30]: 22.5 nM | EC50 [14]: 80.9 nM

N[C@@]1(C(=O)O)CC(O)[C@@H]2[C@H]1[C@@]2(F)C(=O)O (mixture of isomers)
EC50 [1]: 21 nM | IC50 [26]: > 100000 nM

N[C@]1(C(=O)O)[C@H]2[C@@H](C[C@@H]1F)[C@@H]2C(=O)O
Total counts [15]: 40600 | Total counts [33]: 21 | Total counts [34]: 11300 | Ki [2]: 65.9 nM | inhibition in vivo at 10 mg/kg [35]: 79% | inhibition in vivo at 1 mg/kg [36]: 81% | inhibition in vivo at 3 mg/kg [18]: 26% | inhibition in vivo at 0.1 mg/kg [37]: 35% | inhibition in vivo at 30 mg/kg [38]: 97% | ED50 [23]: 5.1 mg/kg | Total counts [39]: 7.5 | EC50 [24]: > 100000 nM | Total counts [40]: 25.5 | inhibition in vivo at 0.3 mg/kg [41]: 47% | EC50 [14]: 45.4 nM | Total counts [42]: 1850

C[C@]1(C(=O)O)[C@@H]2CC[C@@](N)(C(=O)O)[C@@H]21 (racemic)
EC50 [1]: > 100000 nM | EC50 [43]: > 100000 nM

N[C@]1(C(=O)O)[C@H]2[C@@H](CC1(F)F)[C@@H]2C(=O)O (racemic)
EC50 [1]: > 100000 nM | IC50 [26]: 36200 nM

N[C@@]1(C(=O)O)CC[C@@H]2[C@H]1[C@@]2(F)C(=O)O (stereo in doubt; (+)11)
EC50 [1]: 1120 nM

N[C@@]1(C(=O)O)CC(=O)[C@@H]2[C@H]1[C@@]2(F)C(=O)O (stereo in doubt; (-)-14)
EC50 [1]: 94.7 nM
